Results reported in ChEMBL document CHEMBL4834441, “Design, synthesis and biological evaluation of a series of iron and copper chelating deferiprone derivatives as new agents active against Candida albicans” (Bioorg Med Chem Lett, 2021).
Values after ≈ are worked out from the molar mass of the structure shown. Active and inactive are the calls of the source.

Experiments:
Candida albicans [1] = assay: Antibiofilm activity against Candida albicans ATCC 10231 assessed as inhibition of biofilm formation; format: functional
Outline: (§1)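 C. albicans ATCC 10231 biofilm, tested during formation and as mature (48 h) biofilm; compounds tested up to 128 μg/mL. BMIC50 taken as lowest concentration giving 50% decrease of biofilm relative to untreated growth control; three independent experiments in triplicate, median reported.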

Candida albicans [2] = assay: Antifungal activity against Candida albicans ATCC 10231; format: functional
Outline: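 Planktonic C. albicans ATCC 10231 cells; compounds tested up to 128 μg/mL. MIC50 defined as lowest concentration producing 50% growth inhibition; three independent experiments, each in triplicate, values given as median.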

Candida albicans [3] = assay: Antibiofilm activity against Candida albicans ATCC 10231 assessed as reduction in mature biofilm; format: functional; outline: as §1
[4] = Metal chelating activity assessed as Fe3+-compound complex formation by UV-visible spectrophotometry
Outline: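 Stoichiometry of ligand–Fe3+ complex found by Job's method of continuous variations from UV titration spectra, Job's plot read at 302 nm; stability constant (logKstab) then calculated by UV–Vis spectroscopy for the determined stoichiometry.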

[5] = Metal chelating activity assessed as Cu2+-compound complex formation by UV-visible spectrophotometry
Outline: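 UV–Vis spectroscopic titration of the ligand with Cu2+. The stability constant was calculated from the spectra once the 1:1 stoichiometry was known, and is reported as logKstab ±.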

| Structure (SMILES) | MBIC50 (Candida albicans [1]) [µg/mL] | MIC50 (Candida albicans [2]) [µg/mL] | MBIC50 (Candida albicans [3]) [µg/mL] | Activity [4] | Activity [5] |
| --- | --- | --- | --- | --- | --- |
| Cc1c(O)c(=O)ccn1CCCc1ccccc1.Cl | 32 | 32 | >128 | – | – |
| Cc1c(O)c(=O)ccn1CCCCNC(=O)C(C)c1ccc(C(=O)c2ccccc2)cc1 (configuration not stated) | 128 | > 128 | >128 | – | – |
| COc1ccccc1Cn1ccc(=O)c(OCc2ccccc2)c1C | >128 | > 128 | >128 | – | – |
| Cc1c(OCc2ccccc2)c(=O)ccn1CCCCCCn1ccc(=O)c(OCc2ccccc2)c1C | >128 | > 128 | >128 | – | – |
| Cc1c(OCc2ccccc2)c(=O)ccn1CCCCNC(=O)C(C)c1ccc(CC(C)C)cc1 (configuration not stated) | 32 | > 128 | >128 | Active | – |
| Cc1c(OCc2ccccc2)c(=O)ccn1CCCCNC(=O)Cc1ccccc1 | >128 | > 128 | >128 | – | – |
| Cc1c(O)c(=O)ccn1CCCCNC(=O)C(C)c1ccc(CC(C)C)cc1 (configuration not stated) | 128 | 4 (≈ 10.4 µM) | >128 | Active | Active |
| Cc1c(OCc2ccccc2)c(=O)ccn1CCCCc1ccccc1 | >128 | > 128 | >128 | Active | – |
| Cc1c(O)c(=O)ccn1CCCCCn1ccc(=O)c(O)c1C.Cl.Cl | 128 | > 128 | >128 | – | – |
| Cc1c(OCc2ccccc2)c(=O)ccn1CCCCNC(=O)C(C)c1ccc(C(=O)c2ccccc2)cc1 (configuration not stated) | >128 | > 128 | >128 | – | – |
| Cc1c(O)c(=O)ccn1C [DEFERIPRONE] | 32 | 128 (≈ 920 µM) | 128 | – | – |
